Assay results from article PMC8251533 (Clinical Pharmacology in Drug Development, 2021).

How the values were obtained:
[1] = Semaglutide plasma pharmacokinetics after a single dose of oral semaglutide; format: in vivo, human
Method in brief: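 Same crossover, dosing and fasting. Plasma was drawn predose and 0.5–24 h and analysed by LC-MS/MS (LLOQ 0.73 nmol/L). Trapezoidal AUC0-24h was used; log-transformed mixed models (volume, period fixed; subject random) allowed left-censoring. For correlation, log PK was modelled against log time to complete tablet erosion, assessed by gamma scintigraphy of ¹¹¹In-labelled tablets. 2^β gave the fold change per doubling. All-below-LLOQ profiles were imputed from 0.5×LLOQ.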

[2] = SNAC plasma pharmacokinetics after a single dose of oral semaglutide; format: in vivo, human; conditions: for Median tmax,SNAC: plasma, LC-MS/MS
Method in brief: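 Two-period randomized crossover in 26 fasting healthy men. Each received one 10 mg tablet (coformulated with 300 mg absorption enhancer), upright, between 8 and 11 am, with 50 or 240 mL water. Fasting continued ≥4 h, with 200 mL water at 2 h. Plasma was drawn predose and 10 min–6 h and assayed by protein precipitation LC-MS/MS. Trapezoidal AUC0-6h used actual times. AUC and Cmax were log-transformed; mixed model had volume and period fixed, subject random.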

[3] = linear mixed model, log-transformed
[4] = single oral semaglutide tablet with 300 mg SNAC, fasting healthy men

Structure (SMILES)	2^β, estimated fold change in AUC0-24h,semaglutide if time to CTE is doubled [1, 3]	2^β, estimated fold change in Cmax,semaglutide if time to CTE is doubled [1, 3]	2^β, estimated fold change in tmax,semaglutide if time to CTE is doubled [1, 3]	AUC0-24h,semaglutide, higher with 50 versus 240 mL water ([1]; single 10 mg oral semaglutide)	Cmax,semaglutide, higher with 50 versus 240 mL water ([1]; single 10 mg oral semaglutide)	Median tmax,SNAC ([2]; 50 mL water) [min]	Median tmax,SNAC ([2]; 240 mL water) [min]	AUC0-6h,SNAC, lower with 50 versus 240 mL water [2, 4] [%]	Cmax,SNAC, lower with 50 versus 240 mL water [2, 4] [%]
CC[C@H](C)[C@H](NC(=O)[C@H](Cc1ccccc1)NC(=O)[C@H](CCC(=O)O)NC(=O)[C@H](CCCCNC(=O)COCCOCCNC(=O)COCCOCCNC(=O)CC[C@H](NC(=O)CCCCCCCCCCCCCCCCC(=O)O)C(=O)O)NC(=O)[C@H](C)NC(=O)[C@H](C)NC(=O)[C@H](CCC(N)=O)NC(=O)CNC(=O)[C@H](CCC(=O)O)NC(=O)[C@H](CC(C)C)NC(=O)[C@H](Cc1ccc(O)cc1)NC(=O)[C@H](CO)NC(=O)[C@H](CO)NC(=O)[C@@H](NC(=O)[C@H](CC(=O)O)NC(=O)[C@H](CO)NC(=O)[C@@H](NC(=O)[C@H](Cc1ccccc1)NC(=O)[C@@H](NC(=O)CNC(=O)[C@H](CCC(=O)O)NC(=O)C(C)(C)NC(=O)[C@@H](N)Cc1cnc[nH]1)[C@@H](C)O)[C@@H](C)O)C(C)C)C(=O)N[C@@H](C)C(=O)N[C@@H](Cc1c[nH]c2ccccc12)C(=O)N[C@@H](CC(C)C)C(=O)N[C@H](C(=O)N[C@@H](CCCNC(=N)N)C(=O)NCC(=O)N[C@@H](CCCNC(=N)N)C(=O)NCC(=O)O)C(C)C [semaglutide]	approximately 2	approximately 2	~1.5	approximately 70%	approximately 70%				
O=C([O-])CCCCCCCNC(=O)c1ccccc1O.[Na+] [SNAC, sodium N‐(8‐[2‐hydroxybenzoyl]amino) caprylate]						18	18	19	38
